Test results published in ChEMBL document CHEMBL4017529, “Rational Design of Selective Adenine-Based Scaffolds for Inactivation of Bacterial Histidine Kinases” (J Med Chem, 2017).
One block for each compound: values may come before it. Calls of active or inactive are those of the source. No cut-off for these calls is given here.

Assays:
[1] = Inhibition of BODIPY-FL-ATPgammaS binding to Thermotoga maritima His-tagged HK853 expressed in Escherichia coli BL21(DE3)pLysS Rosetta preincubated for 30 mins followed by 1 hr incubation by SDS-PAGE in-gel fluorescence assay
Thermotoga maritima [2] = assay: Induction of Thermotoga maritima His-tagged HK853 expressed in Escherichia coli BL21(DE3)pLysS Rosetta aggregation at 100 uM after 30 mins by PAGE analysis
In short: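 Samples were run on 7.5% native-PAGE and silver stained. Aggregation was scored as loss of the dimeric HK853 band. NH125 served as positive aggregation control.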

[3] = Selectivity ratio of IC50 for human full length C-terminal His-tagged Hsp90 alpha expressed in Escherichia coli to IC50 for Thermotoga maritima His-tagged HK853 expressed in Escherichia coli BL21(DE3)pLysS Rosetta
[4] = target: T1, Heat shock protein HSP 90-alpha (Homo sapiens, UniProt P07900); assay: Inhibition of full length human C-terminal His-tagged Hsp90 alpha expressed in Escherichia coli at […] by fluorescence polarization assay relative to control
Thermotoga maritima [5] = assay: Inhibition of ATPgammaS-BODIPY binding to Thermotoga maritima His-tagged HK853 expressed in Escherichia coli BL21(DE3)pLysS Rosetta at […] preincubated for 30 mins prior to ATPgammaS-BODIPY addition measured after 1 hr by […] SDS-PAGE analysis
Thermotoga maritima [6] = assay: Binding affinity to Thermotoga maritima His-tagged HK853 D411A mutant expressed in Escherichia coli BL21(DE3)pLysS Rosetta assessed as change in melting temperature at 1 mM by SYPRO orange dye based differential scanning fluorimetric analysis
Thermotoga maritima [7] = assay: Binding affinity to wild type Thermotoga maritima His-tagged HK853 expressed in Escherichia coli BL21(DE3)pLysS Rosetta assessed as change in melting temperature at 1 mM by SYPRO orange dye based differential scanning fluorimetric analysis
In short: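 Wild-type HK853 at 2–5 µM final in reaction buffer, with SYPRO orange at 5x final. Compound was added at 1 mM final from a 25 mM DMSO stock; the control got DMSO alone. Reactions were 25 µL, made up on ice. Melt ran 20–95 °C at 1 °C min⁻¹ with HEX-filter fluorescence. Tm came from the melt curves, and ΔTm was taken against the control.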

Thermotoga maritima [8] = assay: Induction of Thermotoga maritima His-tagged HK853 aggregation expressed in Escherichia coli BL21(DE3)pLysS Rosetta at >= […] after 30 mins by PAGE analysis
[9] = target: T1, Heat shock protein HSP 90-alpha; assay: Inhibition of full length human C-terminal His-tagged Hsp90 alpha expressed in Escherichia coli by fluorescence polarization assay
Thermotoga maritima [10] = assay: Induction of Thermotoga maritima His-tagged HK853 expressed in Escherichia coli BL21(DE3)pLysS Rosetta aggregation at […] after 30 mins by PAGE analysis

Structure (SMILES): Nc1ncnc2c1ncn2[C@@H]1O[C@H](COP(=O)(O)OP(=O)(O)OP(=O)(O)O)[C@@H](O)[C@H]1O [ADENOSINE TRIPHOSPHATE]
- IC50 [1]: 27 µM

Structure (SMILES): Brc1ccc(CSc2[nH]cnc3ncnc2-3)cc1
- Activity (Thermotoga maritima [2]): Active

Structure (SMILES): NS(=O)(=O)c1ccc(CCNc2ncnc3[nH]cnc23)cc1
- Activity (Thermotoga maritima [2]): Active

Structure (SMILES): Nc1ncnc2c1ncn2[C@@H]1O[C@H](COP(=O)(O)O)[C@@H](O)[C@H]1O [ADENOSINE PHOSPHATE]
- IC50 [1]: 1030 µM

Structure (SMILES): c1ccc(N2CCN(c3ncnc4[nH]cnc34)CC2)nc1
- Activity (Thermotoga maritima [2]): Active

Structure (SMILES): C=CC(=O)N1CCC[C@H](n2nc(-c3ccc(Oc4ccccc4)cc3)c3c(N)ncnc32)C1
- inhibition (Thermotoga maritima [5]): inactive

Structure (SMILES): CC[C@@H](Nc1ncnc2nc[nH]c12)c1nc2cccc(F)c2c(=O)n1-c1ccccc1
- inhibition (Thermotoga maritima [5]): inactive

Structure (SMILES): CCCN(CCC)c1[nH]cnc2ncnc1-2
- ΔTm (Thermotoga maritima [6]): < 2 °C
- ΔTm (Thermotoga maritima [7]): 10 °C
- Ratio IC50 [3]: 10 to 2000
- inhibition [4]: > 45%

Structure (SMILES): c1ccc(CCNc2ncnc3[nH]cnc23)cc1
- inhibition [4]: > 45%

Structure (SMILES): COc1ccccc1N1CCN(c2[nH]cnc3ncnc2-3)CC1
- Activity (Thermotoga maritima [2]): Active

Structure (SMILES): Nc1ncnc2c1ncn2[C@@H]1O[C@H](COP(=O)(O)OP(=O)(O)O)[C@@H](O)[C@H]1O [ADENOSINE DIPHOSPHATE]
- ΔTm (Thermotoga maritima [6]): < 2 °C
- ΔTm (Thermotoga maritima [7]): 10 °C
- IC50 [1]: 2.4 µM

Structure (SMILES): c1ccc(Nc2ncnc3[nH]cnc23)cc1
- Activity (Thermotoga maritima [8]): inactive

Structure (SMILES): FC(F)(F)c1cccnc1N1CCN(c2[nH]cnc3ncnc2-3)CC1
- Activity (Thermotoga maritima [2]): Active

Now from value to compound:

- Activity (Thermotoga maritima [2]): Active
Structure (SMILES): CC1CCN(c2ncnc3[nH]cnc23)CC1

- Activity (Thermotoga maritima [2]): Active
Structure (SMILES): Clc1ccc(CSc2[nH]cnc3ncnc2-3)cc1

- Activity (Thermotoga maritima [2]): Active
Structure (SMILES): Clc1c(CSc2ncnc3[nH]cnc23)ccc2c1OCO2

- Ratio IC50 [3]: 10 to 2000
Structure (SMILES): CC1CC(Nc2ncnc3[nH]cnc23)CC(C)(C)C1 (centres undefined)

- Activity (Thermotoga maritima [2]): Active
Structure (SMILES): C=CCSc1ncnc2[nH]cnc12

- Activity (Thermotoga maritima [2]): Active
Structure (SMILES): COc1ccc(OC)c(NC(=O)CSc2ncnc3[nH]cnc23)c1

- inhibition [4]: > 45%
Structure (SMILES): Nc1nc(Cl)nc2c1ncn2[C@@H]1O[C@H](CO)[C@@H](O)[C@H]1O

- Activity (Thermotoga maritima [2]): Active
Structure (SMILES): Cc1ccccc1OCn1cnc2c(N)ncnc21

- Activity (Thermotoga maritima [2]): Active
Structure (SMILES): Nc1ncnc2c1ncn2CCN1CCOCC1

- Activity (Thermotoga maritima [2]): Active
Structure (SMILES): Clc1ccccc1CSc1ncnc2[nH]cnc12

- Activity (Thermotoga maritima [2]): Active
Structure (SMILES): c1ccc(CSc2ncnc3[nH]cnc23)cc1

- Activity (Thermotoga maritima [2]): Active
Structure (SMILES): Brc1cccc(CSc2ncnc3[nH]cnc23)c1

- Ratio IC50 [3]: 10 to 2000
- IC50 [9]: > 1250 µM
- inhibition [4]: > 45%
- Activity (Thermotoga maritima [10]): inactive
Structure (SMILES): Cn1cnc2c(N)nc(Cl)nc21
